Test results as given in PMC6519384 (Andrology, 2018).

Tests used:
blood esterases = assay: Ex vivo addition of DMAU to blood in different blood collection tubes; assay type: in vitro ADME, human; details: for Reduction of conversion of DMAU to DMA in NaF tubes: NaF 15 mg/mL blood; for Reduction of conversion of DMAU to DMA in NaF tubes / DMA level: 60 min at RT; for DMA level: plain tube
Summary of the method: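 Freshly drawn venous whole blood from healthy men is split into 2 mL aliquots in plain or esterase-inhibitor tubes, in duplicate. DMAU in methanol is added to 125–1000 ng/mL and held 30 or 60 min at 4 °C or 60 min at 23 °C before centrifugation. DMA is extracted twice with MTBE/hexane (50:50) and run by LC‑MS/MS. Duplicates are averaged and results given as % difference vs plain tube under the same conditions.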

[1] = Single oral dose of 200 mg DMAU in healthy men; assay type: in vivo, human; details: oral 200 mg DMAU
Summary of the method: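 Fifteen healthy men took 200 mg DMAU orally after a meal, in castor oil/benzyl benzoate or as capsule powder. Ten blood draws over 24 h went into plain tubes (kept at RT) and NaF‑containing tubes (4 °C), each held 30 min before centrifugation. DMA and DMAU were measured by LC‑MS/MS. The plain minus NaF‑EDTA DMA difference was regressed on average DMAU, split at 10 ng/mL.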

[2] = DMAU added to serum with increasing NaF, DMA measured; assay type: in vitro ADME, human; details: Table S1, Experiment 3
[3] = DMAU 300 ng/mL, K2EDTA (1.8 mg/mL) tube, 30 min 4 °C
[4] = DMAU 300 ng/mL, K2EDTA (1.8 mg/mL) tube, 60 min 4 °C
[5] = DMAU 300 ng/mL, K2EDTA (1.8 mg/mL) tube, 60 min RT
[6] = DMAU 300 ng/mL, NaF (1.5 mg/mL) + Na2EDTA (3 mg/mL) tube, 30 min 4 °C
[7] = DMAU 300 ng/mL, NaF (1.5 mg/mL) + Na2EDTA (3 mg/mL) tube, 60 min 4 °C
[8] = DMAU 300 ng/mL, NaF (5 mg/mL) + K2Oxalate (4 mg/mL) tube, 60 min 4 °C
[9] = DMAU 300 ng/mL, NaF (5 mg/mL) + K2Oxalate (4 mg/mL) tube, 60 min RT
[10] = DMAU 300 ng/mL, P800 tube, 30 min 4 °C
[11] = DMAU 300 ng/mL, P800 tube, 60 min 4 °C
[12] = DMAU 300 ng/mL, P800 tube, 60 min RT
[13] = DMAU 600 ng/mL, K2EDTA (1.8 mg/mL) tube, 30 min 4 °C
[14] = DMAU 600 ng/mL, K2EDTA (1.8 mg/mL) tube, 60 min 4 °C
[15] = DMAU 600 ng/mL, K2EDTA (1.8 mg/mL) tube, 60 min RT
[16] = DMAU 600 ng/mL, NaF (1.5 mg/mL) + Na2EDTA (3 mg/mL) tube, 30 min 4 °C
[17] = DMAU 600 ng/mL, NaF (1.5 mg/mL) + Na2EDTA (3 mg/mL) tube, 60 min 4 °C
[18] = DMAU 600 ng/mL, NaF (1.5 mg/mL) + Na2EDTA (3 mg/mL) tube, 60 min RT
[19] = DMAU 600 ng/mL, NaF (5 mg/mL) + K2Oxalate (4 mg/mL) tube, 30 min 4 °C
[20] = DMAU 600 ng/mL, NaF (5 mg/mL) + K2Oxalate (4 mg/mL) tube, 60 min 4 °C
[21] = DMAU 600 ng/mL, NaF (5 mg/mL) + K2Oxalate (4 mg/mL) tube, 60 min RT
[22] = DMAU 600 ng/mL, P800 tube, 30 min 4 °C
[23] = DMAU 600 ng/mL, P800 tube, 60 min 4 °C
[24] = DMAU 600 ng/mL, P800 tube, 60 min RT

Q: With `CCCCCCCCCCC(=O)O[C@H]1CC[C@H]2[C@H]3[C@H]([C@@H](C)C[C@]12C)[C@H]1CCC(=O)C=C1C[C@H]3C` [DMAU, dimethandrolone undecanoate] as the compound, how does the “Reduction of conversion of DMAU to DMA in NaF tubes” value (from here on “Reduction of conversion of DMAU”) (blood esterases; DMAU 125 ng/mL) read?
A: Its value is 72%.

Q: What about the DMA level (blood esterases; DMAU 125 ng/mL) of the same compound?
A: The DMA level was 1.57 ng/mL.

Q: What about the “Reduction of conversion of DMAU” value (blood esterases; DMAU 250 ng/mL) of the same compound?
A: Its value is 61.3%.

Q: What about the DMA level (blood esterases; DMAU 250 ng/mL) of the same compound?
A: The DMA level was 2.79 ng/mL.

Q: What about the “% difference vs. Plain” value (blood esterases; [3]) of the same compound?
A: Its value is −56.1%.

Q: And the DMA (blood esterases; [3])?
A: Its DMA is 1.4 ng/mL.

Q: What about the “% difference vs. Plain” value (blood esterases; [4]) of the same compound?
A: The value was −76.5%.

Q: What about the DMA (blood esterases; [4]) of the same compound?
A: The DMA was 1.4 ng/mL.

Q: And the “% difference vs. Plain” value (blood esterases; [5])?
A: The value was “+15.2%”.

Q: What about the DMA (blood esterases; [5]) of the same compound?
A: The DMA was 9.7 ng/mL.

Q: What about the “% difference vs. Plain” value (blood esterases; [6]) of the same compound?
A: The value was −80.6%.

Q: And the DMA (blood esterases; [6])?
A: The DMA was 0.6 ng/mL.

Q: What about the “% difference vs. Plain” value (blood esterases; [7]) of the same compound?
A: Its value is −77.3%.

Q: What about the DMA (blood esterases; [7]) of the same compound?
A: The DMA was 1.3 ng/mL.

Q: What about the DMA (blood esterases; DMAU 300 ng/mL, NaF (5 mg/mL) + K2Oxalate (4 mg/mL) tube, 30 min 4 °C) of the same compound?
A: The DMA was “LLOQ”.

Q: And the “% difference vs. Plain” value (blood esterases; [8])?
A: The value was −82.2%.

Q: And the DMA (blood esterases; [8])?
A: The DMA was 1 ng/mL.

Q: What about the “% difference vs. Plain” value (blood esterases; [9]) of the same compound?
A: Its value is −31.9%.

Q: And the DMA (blood esterases; [9])?
A: Its DMA is 5.7 ng/mL.

Q: What about the “% difference vs. Plain” value (blood esterases; [10]) of the same compound?
A: The value was −78.1%.

Q: What about the DMA (blood esterases; [10]) of the same compound?
A: Its DMA is 0.7 ng/mL.

Q: And the “% difference vs. Plain” value (blood esterases; [11])?
A: The value was −84.2%.

Q: What about the DMA (blood esterases; [11]) of the same compound?
A: Its DMA is 0.9 ng/mL.

Q: What about the “% difference vs. Plain” value (blood esterases; [12]) of the same compound?
A: The value was −20.6%.

Q: What about the DMA (blood esterases; [12]) of the same compound?
A: Its DMA is 6.7 ng/mL.

Q: And the DMA (blood esterases; DMAU 300 ng/mL, Plain tube, 30 min 4 °C)?
A: The DMA was 3.3 ng/mL.

Q: And the DMA (blood esterases; DMAU 300 ng/mL, Plain tube, 60 min 4 °C)?
A: The DMA was 5.9 ng/mL.

Q: What about the DMA (blood esterases; DMAU 300 ng/mL, Plain tube, 60 min RT) of the same compound?
A: The DMA was 8.4 ng/mL.

Q: And the “Reduction of conversion of DMAU” value (blood esterases; DMAU 500 ng/mL)?
A: The value was 54.3%.

Q: And the DMA level (blood esterases; DMAU 500 ng/mL)?
A: The DMA level was 5.54 ng/mL.

Q: What about the “% difference vs. Plain” value (blood esterases; [13]) of the same compound?
A: Its value is −17.1%.

Q: And the DMA (blood esterases; [13])?
A: The DMA was 1.2 ng/mL.

Q: And the “% difference vs. Plain” value (blood esterases; [14])?
A: Its value is −46.4%.

Q: What about the DMA (blood esterases; [14]) of the same compound?
A: Its DMA is 2.3 ng/mL.

Q: And the “% difference vs. Plain” value (blood esterases; [15])?
A: Its value is “+13.4%”.

Q: What about the DMA (blood esterases; [15]) of the same compound?
A: Its DMA is 16.5 ng/mL.

Q: What about the “% difference vs. Plain” value (blood esterases; [16]) of the same compound?
A: The value was −30.0%.

Q: And the DMA (blood esterases; [16])?
A: The DMA was 1 ng/mL.

Q: What about the “% difference vs. Plain” value (blood esterases; [17]) of the same compound?
A: The value was −43.5%.

Q: What about the DMA (blood esterases; [17]) of the same compound?
A: Its DMA is 2.4 ng/mL.

Q: What about the “% difference vs. Plain” value (blood esterases; [18]) of the same compound?
A: The value was −29.4%.

Q: And the DMA (blood esterases; [18])?
A: Its DMA is 10.2 ng/mL.

Q: And the “% difference vs. Plain” value (blood esterases; [19])?
A: Its value is −38.7%.

Q: What about the DMA (blood esterases; [19]) of the same compound?
A: The DMA was 0.9 ng/mL.

Q: And the “% difference vs. Plain” value (blood esterases; [20])?
A: The value was −72.7%.

Q: What about the DMA (blood esterases; [20]) of the same compound?
A: The DMA was 1.2 ng/mL.

Q: And the “% difference vs. Plain” value (blood esterases; [21])?
A: The value was −34.1%.

Q: And the DMA (blood esterases; [21])?
A: The DMA was 9.6 ng/mL.

Q: What about the “% difference vs. Plain” value (blood esterases; [22]) of the same compound?
A: Its value is −42.5%.

Q: What about the DMA (blood esterases; [22]) of the same compound?
A: Its DMA is 0.9 ng/mL.

Q: What about the “% difference vs. Plain” value (blood esterases; [23]) of the same compound?
A: Its value is −67.1%.

Q: And the DMA (blood esterases; [23])?
A: The DMA was 1.4 ng/mL.

Q: And the “% difference vs. Plain” value (blood esterases; [24])?
A: Its value is −25.9%.

Q: And the DMA (blood esterases; [24])?
A: The DMA was 10.8 ng/mL.

Q: And the DMA (blood esterases; DMAU 600 ng/mL, Plain tube, 30 min 4 °C)?
A: The DMA was 1.5 ng/mL.

Q: What about the DMA (blood esterases; DMAU 600 ng/mL, Plain tube, 60 min 4 °C) of the same compound?
A: The DMA was 4.3 ng/mL.

Q: What about the DMA (blood esterases; DMAU 600 ng/mL, Plain tube, 60 min RT) of the same compound?
A: The DMA was 14.5 ng/mL.

Q: And the “Reduction of conversion of DMAU” value (blood esterases; DMAU 1000 ng/mL)?
A: The value was 48.8%.

Q: What about the DMA level (blood esterases; DMAU 1000 ng/mL) of the same compound?
A: Its DMA level is 8.82 ng/mL.

Q: What about the “Reduction of overestimation of DMA by collecting blood into NaF tubes” value (blood esterases; increasing amounts of DMAU added to blood) of the same compound?
A: Its value is 30–85%.

Q: What about the “Difference in DMA concentrations between plain and NaF‐EDTA tubes” value ([1]; DMAU concentrations above 10 ng/mL) of the same compound?
A: Its value is 22%.

Q: What about the “Mean difference in DMA concentrations between plain and NaF‐EDTA tubes” value ([1]; DMAU concentrations below 10 ng/mL) of the same compound?
A: The value was roughly 0%.

Q: And the “Conversion of DMAU to DMA in serum” value [2]?
A: Its value is “no conversion”.
